Experimental data gathered from unrelated publications.
Compare with care: the assays were run in different laboratories.
Read-out: metabolic stability
Species: human

CC1(C)NC(=O)N(c2cc(Cl)c(F)c(C(F)(F)F)c2)C1=O  microsomal CLint (liver microsomes): < 7 µL/min/mg
Cc1[nH]c(C)c(S(=O)(=O)Nc2ccc(S(F)(F)(F)(F)F)cc2)c1C(=O)N1CCC(F)(F)C1  microsomal CLint (liver microsomes): 26 µL/min/mg
CC(C)CC(=O)OC[C@H]1O[C@@](C#N)(c2ccc3c(N)ncnn23)[C@H](O)[C@@H]1O  hepatocyte CLint (hepatocytes): > 318 µL/min/10⁶ cells
O=c1[nH]c2ccccc2n1C1CCN(CCCC(c2ccc(F)cc2)c2ccc(F)cc2)CC1  microsomal CLint (liver microsomes; 100 ng/mL): 3.4 µL/min/mg
CC1(C)NC(=O)N(c2ccc(F)c(C(F)(F)F)c2F)C1=O  microsomal CLint (liver microsomes): < 7 µL/min/mg
O=C1CCC(N2Cc3c(ccc4c3OCC43CCN(Cc4ccccc4)CC3)C2=O)C(=O)N1 (stereo not shown)  scaled CLint (liver microsomes; 1 µM): 20.9 mL/min/kg
C[C@]12CC[C@H]3[C@@H](CCC4=CC(=O)CC[C@@]43C)[C@@H]1CC[C@@H]2O  microsomal CLint (liver microsomes): 63.9 µL/min/mg
Cc1[nH]c(C)c(S(=O)(=O)Nc2ccc(S(F)(F)(F)(F)F)c(Cl)c2)c1C(=O)N1CCC(F)(F)C1  microsomal CLint (liver microsomes): 53.1 µL/min/mg
C[C@]12CC[C@H]3[C@@H](CCC4=CC(=O)CC[C@@]43C)[C@@H]1CC[C@@H]2O  scaled CLint (liver microsomes; pH 7.4): 125 mL/min/kg
NCCOCC(=O)N1CCCC(C(=O)NCc2nc(-c3ccc(-c4ccc(F)cc4)cc3)cs2)C1 (stereo not shown)  scaled CLint (liver microsomes): < 4.3 mL/min/kg
